Compounds with a hit are over-represented: about 12% of the library has one in this group of screens.
ROMK mod – modulators of human ROMK potassium channel. AID 1918. P48048. Tet-inducible ROMK, thallium flux fluorescence; actives lie on both sides. B-score at 10 µM. hit rate 2% among 130,000;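 active means signal ratio slope over the read window, or its plate-corrected B-score, at least 3 SD from the plate mean, either direction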;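 further: B-score of the F/F0 ratio slope over 7 to 12 s after thallium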
Target sequence (P48048 whole entry, looked up): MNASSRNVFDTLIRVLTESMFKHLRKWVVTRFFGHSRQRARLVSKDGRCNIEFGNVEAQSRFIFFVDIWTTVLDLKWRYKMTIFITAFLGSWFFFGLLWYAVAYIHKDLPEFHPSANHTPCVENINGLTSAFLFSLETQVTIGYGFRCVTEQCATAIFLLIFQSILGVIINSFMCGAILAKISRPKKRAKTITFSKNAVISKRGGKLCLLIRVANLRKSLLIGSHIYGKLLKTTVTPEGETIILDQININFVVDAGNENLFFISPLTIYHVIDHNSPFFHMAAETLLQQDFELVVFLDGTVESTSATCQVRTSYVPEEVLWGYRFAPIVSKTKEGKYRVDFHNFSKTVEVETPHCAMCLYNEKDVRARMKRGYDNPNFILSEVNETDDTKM
Diaph inh CS – inhibits diaphorase or chemically oxidizes, flagging diaphorase assay artifacts; diaphorase resazurin-to-resorufin fluorescence, NADH, 16 min; bacterial (C. kluyveri) enzyme, not human; inhibition, % at 20 µM; hit rate 0.69% among 190,000;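 active means primary screen inhibition at 20 µM above a set limit, cut at about 50% in these data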
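material = Clostridium kluyveri diaphorase enzyme | amount = 0.14 U/mL diaphorase, enzyme working solution | schedule = incubation 16 min, room temperature | detection = fluorescence of resorufin formed from resazurin, Ex 544/Em 590 nm | benchmarks = positive control minus NADH, DMSO neutral control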
WT yeast gro inh – growth inhibition of WT yeast, mitochondrial fusion screen; AID 1362; hit rate 2.1% among 190,000; inhibition, % at 10 µM; mitochondrial fusion phenotypic screen, WT strain; in the data active means inhibition above about 58%; tested in S. cerevisiae
Lmaj promast – inhibitors of Leishmania major promastigote growth; Leishmania major promastigotes, resazurin fluorescence viability; inhibition, % at 10 µM; hit rate 9% among 200,000; AID 1063; in the data active means inhibition above about 50%;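 further: promastigotes grown with compound for 44 hours at 28 °C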
KCC2 mod – KCC2 (human) Cl- transport modulation; Q9H2X9; KCC2 cells, thallium flux FluoZin-2 fluorescence; B-score of Tl+ flux slope (higher = more flux/activation; lower = inhibition) at 10 µM; hit rate 2.2% among 190,000; AID 1456;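 active means thallium flux slope and its plate-corrected score both differing from the plate sample mean at a set confidence after two filtering rounds, in either direction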;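 further: slope of fluorescence scaled to starting intensity during 10 to 20 s after thallium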
Diaph act CS – counter-screen for diaphorase-based assays: diaphorase activators and chemical reducers | activation factor at 20 µM | hit rate 0.005% among 190,000 | Diaphorase/resazurin coupled assay, resorufin fluorescence, 16 min; hits give high values; 1 = vehicle wells, 0 = NADH-free wells;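 active means diaphorase activity raised at least twofold by the compound at 20 µM; inactive means activation factor below 2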
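Test system: Clostridium kluyveri diaphorase, purified enzyme. Buffer or medium: 50 mM HEPES pH 7.4 buffer plus MgCl2 and Tween 20. Also added: 0.114 mM NADH and 0.1 mM resazurin, final amounts. Dosing: compound 20 µM once, DMSO 1%. Schedule: 16 min enzyme reaction, ambient temperature. Detection: fluorescence of resorufin, 544 nm excitation, 590 nm emission.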
Each line names hits and unclear results; the compound was inactive in the other large screens.

O=C(NCCN1C(=O)S/C(=C\c2cccnc2)C1=O)C1=NN(c2ccccc2)C(=O)CC1	none
COc1cc2oc3ccccc3c2cc1N(CC(=O)N1CCCCC1)S(=O)(=O)c1ccc(C)cc1	ROMK mod -4.9
COC(=O)c1cc2occc2n1Cc1c(F)cccc1Cl	none (no result: ROMK mod)
COc1ccc(NC(=O)CCN2C(=O)C3C4CCC(C4)C3C2=O)cc1 (stereo not drawn)	Lmaj promast 57 (no result: ROMK mod)
CCC(C)c1ccc(NC(=S)Nc2ccc(OC)cc2C)cc1 (stereo not drawn)	WT yeast gro inh 75 (no result: ROMK mod)
COc1ccc(CCn2c(SCCN3CCCCC3)nc3ccccc3c2=O)cc1OC	Lmaj promast 99.9
Fc1ccc(-c2csc3ncnc(N4CCc5ccccc5C4)c23)cc1	WT yeast gro inh 66, Lmaj promast 67
COc1ccc(Cc2nc3ccc(S(=O)(=O)N4CCOCC4)cc3[nH]2)cc1	WT yeast gro inh 79 (no result: ROMK mod)
Cc1cc(C(F)(F)F)nc(-n2cc(-c3ccccc3)nn2)n1	none
Cc1ccc(SCCNC(=S)Nc2cc(C)cc(C)c2)cc1	WT yeast gro inh 76.4, Lmaj promast 65.2 (no result: KCC2 mod)
COC(=O)c1cc(S(=O)(=O)Nc2cc(S(=O)(=O)N(C)C)ccc2C)oc1C	none (no result: ROMK mod, Diaph inh CS, WT yeast gro inh, Lmaj promast, Diaph act CS)
CC(=O)Nc1ccc(-c2nnc(SCC(=O)NCc3ccco3)n2C)cc1	none (no result: KCC2 mod)
CCOC(=O)c1ccc(NS(=O)(=O)N2CCCCCC2)cc1	Lmaj promast 94.6 (no result: ROMK mod)
Cc1csc2nc(=O)c3ccccc3n12	none (no result: ROMK mod)
O=C1CC(NNc2ccccc2)C(=O)N1c1ccccc1 (stereo not drawn)	Lmaj promast 62
O=C(c1ccc(Cl)c(S(=O)(=O)N2CCCC2)c1)N1CCN(c2ncccn2)CC1	none
Cc1nnc(SC(=O)N2c3ccccc3Sc3ccccc32)s1	Lmaj promast 63 (no result: ROMK mod)
CC(=O)c1c(N2CCCCC2)nc(=S)n(Cc2ccccc2)c1C	none
O=C(c1ccccc1)c1nnc(-c2ccncc2)o1	WT yeast gro inh 72
CC(=O)N1CCN(c2nc(-c3cccs3)nc3ccccc23)CC1	Lmaj promast 77
COCCNC(=O)/C(C#N)=C/c1ccc(-c2ccc(S(=O)(=O)N3CCOCC3)cc2)o1	Lmaj promast 78 (no result: ROMK mod)
O=C(CCN1CCCCC1)N/N=C/c1ccc(Br)cc1	Lmaj promast 82.8 (no result: ROMK mod)
O=C(Nc1ccc(Cl)cc1)N(Cc1cccnc1)Cc1ccco1	Lmaj promast 92 (no result: ROMK mod)
O=C(NC1CC1)C1CCN(c2ncnc3c2sc2cccc(F)c23)CC1	none (no result: ROMK mod, KCC2 mod)
CC(C)C(=O)Nc1ccc(C(=O)NNC(=O)c2ccco2)cc1	none (no result: ROMK mod)
CC(=O)N1CC=C2C(C#N)=C(N)C(C#N)(C#N)C(C)C2C1 (stereo not drawn)	none
c1ccc(Nc2cccc(Nc3ccccc3)c2)cc1	WT yeast gro inh 71
S=C(NCCC(c1ccccc1)c1ccccc1)Nc1cccc(Cl)c1	WT yeast gro inh 80.2, Lmaj promast 59.2 (no result: ROMK mod)
CS(=O)(=O)N1CCC(C(=O)Nc2ccccc2)CC1	none (no result: KCC2 mod)
O=C(Nc1ccc2c(c1)OCO2)N1CCN(C/C=C/c2ccccc2)CC1	Lmaj promast 74 (no result: ROMK mod, KCC2 mod)
Cc1ccc(-n2[nH]c(C)c(C=Nc3ccc(S(=O)(=O)Nc4nccs4)cc3)c2=O)cc1	none (no result: ROMK mod)
O=[N+]([O-])c1cc(C(F)(F)F)ccc1NCCc1c[nH]c2ccc(O)cc12	WT yeast gro inh 78.5 (no result: ROMK mod, KCC2 mod)
Cn1nnnc1SCC(=O)N1CCc2ccccc2C1	none
Cc1cccc(N2CCN(C(=O)NCc3ccc(Cl)cc3)CC2)c1	none
COc1cccc(N2CCN(C(=O)CCCCCNc3nc(=S)[nH]c4ccccc34)CC2)c1	Lmaj promast 74
COc1ccc(NC(=O)CN(c2ccccc2)S(=O)(=O)c2ccccc2)c(OC)c1	none (no result: ROMK mod, Diaph inh CS, WT yeast gro inh, Lmaj promast, Diaph act CS)
Cc1cc(C(=O)N2CCN(c3ccccn3)CC2)no1	none (no result: ROMK mod)
O=C(c1cnccn1)N1CCc2ccccc2C1	none
Cc1cc2c(c(SCC#N)n1)C(=O)OC2	none
O=C(Nc1ccccc1F)Nc1ccccc1N1CCCCC1	none (no result: ROMK mod, Diaph inh CS, WT yeast gro inh, Lmaj promast, Diaph act CS)
O=C(NC(c1ccccc1)C(Cl)(Cl)Cl)c1ccccc1 (stereo not drawn)	none
C=CCn1c(SCC(=O)Nc2sccc2C(N)=O)nc2ccc(Cl)cc2c1=O	KCC2 mod 11.3 (no result: ROMK mod)
CC(Oc1ccc(Cl)cc1Cl)c1nc(-c2ccc(NC(=O)c3ccncc3)cc2)no1 (stereo not drawn)	none (no result: ROMK mod)
CCOc1cccc(C(=O)NC(=S)Nc2ccccc2)c1	KCC2 mod 19
O=C1CC(c2cccc(Cl)c2)CC(O)=C1C=NC1CCCC1 (stereo not drawn)	none
Cc1ccc(/C=C/C(=O)Nc2sc(C)c(C)c2C(=O)OC(C)C)o1	Lmaj promast 51
COc1ccc2c(CC(=O)NCc3cccs3)coc2c1	none
COc1ccc(-c2ccc(=O)n(CC(=O)N3CCN(c4ccccc4OC)CC3)n2)cc1	Lmaj promast 92.3 (no result: ROMK mod, Diaph inh CS, Diaph act CS)
C#CC(CC)(CC)NC(=O)NC1CCCCC1	none
CC(C)(C)C1CCc2c(C(=O)NNC(=O)/C=C/C(=O)O)csc2C1 (stereo not drawn)	none (no result: ROMK mod)
COCCn1c(C)cc(C(=O)CSc2nc3ccccc3c(=O)n2Cc2ccco2)c1C	Lmaj promast 78
Cc1cc(C)nc(NS(=O)(=O)c2ccc(NC(=O)c3cc(-c4ccccc4)nc4ccccc34)cc2)n1	Lmaj promast 66.9 (no result: ROMK mod)
COc1ccc(NC(=O)c2cc3c(s2)CCC(C)C3)cc1S(=O)(=O)N1CCOCC1 (stereo not drawn)	none
CCN1/C(=C/c2ccc3cc(C)ccc3[n+]2CC)Sc2cc(C)ccc21	Lmaj promast 100 (no result: ROMK mod)
COc1cccc(/C=C/C(=C2/C(=O)N(c3ccccc3)N=C2C)c2ccccc2)c1OC	Lmaj promast 95
CC(C)(C)c1ccc(CN2N=C(/C=C/c3ccccc3)CCC2=O)cc1	WT yeast gro inh 71.7 (no result: ROMK mod)
COc1ccc(S(=O)(=O)Oc2ccc3c(c2)O/C(=C\c2cccnc2)C3=O)cc1	Lmaj promast 86 (no result: KCC2 mod)
COc1cccc(CN(Cc2cccnc2)S(=O)(=O)c2ccc(-n3cnnn3)c(C)c2)c1OC	Lmaj promast 98
CC1CCN(C(=O)COC(=O)c2ccc3c(c2)OCO3)CC1	none
COCCn1nnnc1C(c1ccccc1)N1CCN(c2ccccc2)CC1 (stereo not drawn)	none
O=C(NNS(=O)(=O)c1cccc(Cl)c1)c1cc(-c2ccc(F)cc2)nc2ccccc12	none
Cc1ccc(S(=O)(=O)N2CCOCC2)cc1C(=O)N1CCOCC1	none
Cc1ccc(C2=CC(C)(c3ccc(C)cc3)Nc3nc(C(F)(F)F)nn32)cc1 (stereo not drawn)	WT yeast gro inh 71 (no result: ROMK mod)
OCC1(Cc2ccccc2)CCN(CCCC2CCCC2)CC1	Lmaj promast 96
COc1cc2oc3ccccc3c2cc1N(CC(=O)N(C)C)S(=O)(=O)c1ccc(C)cc1	Lmaj promast 66
CNC(=O)CN(c1ccc(C(C)C)cc1)S(C)(=O)=O	none
CCCc1nc2sc3c(=O)n(N)cnc3c2c2c1CCCC2	none
COc1ccc(OC)c(C2C=C(C34CC5CC(CC(C5)C3)C4)NC(=S)N2)c1 (stereo not drawn)	WT yeast gro inh 76, Lmaj promast 99 (no result: ROMK mod)

Assay outcomes from PubChem BioAssay.
